Measured values collected from several papers.
Lines come from different studies, so protocols differ. Converted amounts (≈) assume the structure as drawn.

SMILES	organism	assay	system	setting	quantity	value
Cc1ncc([N+](=O)[O-])n1CCO	Bacteroides fragilis	microbial growth	–	–	MIC50	0.5 µg/mL
O=C(NCc1ccc2c(c1)OCO2)c1ccc(Br)cc1F	Aspergillus brasiliensis	microbial growth	ATCC16404	72 h	MIC	> 200 µM
CC[C@H](C)C[C@H](C)CCCCCCCCC(=O)N[C@H]1C[C@@H](O)[C@@H](NCCN)NC(=O)[C@@H]2[C@@H](O)CCN2C(=O)[C@H]([C@H](O)CCN)NC(=O)[C@H]([C@H](O)[C@@H](O)c2ccc(O)cc2)NC(=O)[C@@H]2C[C@@H](O)CN2C(=O)[C@H]([C@@H](C)O)NC1=O	Lodderomyces parapsilosis	microbial growth, broth dilution	ATCC22019	–	MIC	0.5 µg/mL
Nc1ccn(C[C@@H](CO)OCP(=O)(O)O)c(=O)n1	Human alphaherpesvirus 1	cytopathic effect	HEL	–	EC50	2 µM
CCCCCOc1ccc(-c2cc(-c3ccc(C(=O)N[C@H]4C[C@@H](O)[C@@H](O)NC(=O)[C@@H]5[C@@H](O)[C@@H](C)CN5C(=O)[C@H]([C@H](O)CC(N)=O)NC(=O)[C@H]([C@H](O)[C@@H](O)c5ccc(O)c(OS(=O)(=O)O)c5)NC(=O)[C@@H]5C[C@@H](O)CN5C(=O)[C@H]([C@@H](C)O)NC4=O)cc3)no2)cc1	Lodderomyces parapsilosis	microbial growth	–	–	MIC90	4 µg/mL (≈ 3.15 µM)
O=[N+]([O-])c1ccc(C2=[N+]([O-])c3ccccc3N3CCN=C23)cc1	Bacteroides fragilis	microbial growth	–	–	MIC50	≤ 0.06 µg/mL
O=c1[nH]c(=O)n([C@H]2C[C@H](O)[C@@H](CO)O2)cc1/C=C/Br	Human alphaherpesvirus 1	cytopathic effect	HEL	–	EC50	2 µM
OC(Cn1cncn1)(Cn1cncn1)c1ccc(F)cc1F	Aspergillus niger	microbial killing	–	–	MFC	40 µM (≈ 12.3 µg/mL)
Cn1cnc2nc(NCc3ccc(Cl)c(Cl)c3)[nH]c(=O)c21	Bacteroides fragilis	microbial growth, agar dilution	–	48 h	MIC	> 32 µg/mL
CCOC(=O)c1ccccc1S(=O)(=O)NC(=O)Nc1nc(Cl)cc(OC)n1	Lodderomyces parapsilosis	microbial growth, broth dilution	–	24 h	MIC50	1.1 µM
Nc1nc2c(ncn2COCCO)c(=O)[nH]1	Human alphaherpesvirus 1	cytopathic effect	HEL	–	EC50	0.2 µM
CC(C)[C@H](N)C(=O)OCCCCCn1cnc2nc(NCc3ccc(Cl)c(Cl)c3)[nH]c(=O)c21	Bacteroides fragilis	microbial growth, agar dilution	–	48 h	MIC	> 32 µg/mL
